Screening results from PubChem BioAssay.
Hits are enriched below; roughly 1.8% of the tested compounds scored in any of these assays.
EBI2 block: EBI2 receptor antagonists, beta-arrestin recruitment, primary screen, cell-based, luminescence, 7a,25-OHC stimulation, uHTS; 360,000 tested, 0.81% active; inhibition, % at 5 µM; 7a,25-OHC stimulated; AID 651636, 2012; in the data active = inhibition above about 38%;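 note: enzyme fragment complementation signal reports receptor beta-arrestin coupling in cells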
APJ ag: agonists of human apelin receptor APJ, primary screen, CHO-K1 cells, PathHunter beta-arrestin, luminescence | 0% DMSO wells, 100% apelin | P35414 | activation, % at 20 µM | 330,000 tested, 0.11% active;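 active = activation more than six SD over the plate average, tested at 20 µM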
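Assay system: CHO-K1 APJ beta-arrestin complementation cell line / Compound: single test compound dose, 20 µM final, 1% DMSO / Times: overnight seeding, 90 min compound at 25 °C, 1 h detection / Technique: beta-gal luminescence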
CCR6 antagonist: CCR6 receptor antagonists, primary screen, cell-based, CHO-K1, luminescence, beta-arrestin, uHTS; C-C chemokine receptor type 6 (Homo sapiens), P51684; CHO-K1 CCR6 PathHunter beta-arrestin, CCL20-stimulated; inhibition, % at 20 µM; 340,000 tested, 0.49% active; AID 493098, 2011;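 active = compounds whose inhibition of the agonist-driven luminescence signal at 20 µM reaches about 50%, limit read from the data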;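 note: cells stimulated with CCL20 at 14 nM final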
Beta2AR agonist: beta2AR agonists driving receptor internalization, primary screen, cell-based, FAP fluorogen, flow cytometry; 340,000 tested, 0.43% active; Beta-2 adrenergic receptor (Homo sapiens), P07550; response, % (concentration not given with the values); Am2.2-beta2AR cells;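 active = response above a set limit, near 3 SD of response in nonfluorescent compounds, cut at about 42% in these data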
Target sequence (P07550 whole entry, looked up): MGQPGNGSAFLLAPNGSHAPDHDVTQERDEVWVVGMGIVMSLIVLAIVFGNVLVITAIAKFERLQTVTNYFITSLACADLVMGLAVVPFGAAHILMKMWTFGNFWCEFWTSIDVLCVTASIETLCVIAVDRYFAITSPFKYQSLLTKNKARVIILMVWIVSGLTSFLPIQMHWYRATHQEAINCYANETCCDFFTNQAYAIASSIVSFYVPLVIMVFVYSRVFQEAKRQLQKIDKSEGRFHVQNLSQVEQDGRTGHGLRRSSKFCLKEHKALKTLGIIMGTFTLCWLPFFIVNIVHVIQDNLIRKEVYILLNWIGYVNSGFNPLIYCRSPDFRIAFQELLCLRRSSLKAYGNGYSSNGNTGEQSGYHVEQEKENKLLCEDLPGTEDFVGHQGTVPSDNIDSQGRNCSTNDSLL
CXCR6 inh: CXCR6 receptor inhibitors, primary screen, cell-based, beta-arrestin, luminescence, CHO-K1 PathHunter, 1536-well; C-X-C chemokine receptor type 6 (Homo sapiens), O00574; inhibition, % at 20 µM; 360,000 tested, 0.36% active; AID 602244, 2012; in the data active = inhibition above about 34%, passing the limit was not always enough;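 note: antagonist mode with CXCL16 agonist at 10 nM final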
APJ antagonist: antagonists of human apelin receptor APJ, primary screen, CHO-K1 cells, beta-arrestin complementation, luminescence | P35414 | inhibition, % at 20 µM | 330,000 tested, 0.32% active;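 active = inhibition above about 40% at 20 µM, limit read from the data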;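 note: cells challenged with 10 nM apelin-13 agonist together with compound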
Of the large screens only hits and unclear results are named; the others gave an inactive call.

COc1ccccc1N=Nc1ccc(O)c2ncccc12	CCR6 antagonist 53.7
CC(=O)N1CCN(Cc2nc3cc(NC(=O)COc4cccc(C)c4)ccc3n2C)CC1	none
NNC(=O)CNC(=O)Nc1n[nH]c(=S)s1	none (no result: APJ ag, CCR6 antagonist, Beta2AR agonist, APJ antagonist)
CC1OC2CC(=O)OC2C2=C1C(=O)c1c(O)cccc1C2=O (centres undefined)	CXCR6 inh 79 (no result: APJ ag, CCR6 antagonist, Beta2AR agonist, APJ antagonist)
FC(F)C(F)(F)Oc1cccc(Nc2nccn3c(-c4ccc5ccccc5c4)cnc23)c1	none (no result: APJ ag, CCR6 antagonist, Beta2AR agonist, APJ antagonist)
N#C/C(=C\c1ccc(O)cc1)c1nc2ccccc2o1	APJ antagonist 45
COC(=O)c1ccccc1NC(=O)CN1C(=O)c2ccccc2C1=O	none
Cc1cccn2c(=O)c3cc(C(=O)NC4CCCC4)c(=N)n(CCc4ccccc4)c3nc12	Beta2AR agonist 79
COC(=O)c1cccc(S(=O)(=O)N(Cc2ccco2)Cc2cc3ccc(OC)cc3[nH]c2=O)c1	none
CC(C)c1ccc(/C=C/C(=O)N2CCCCCC2)cc1	none
O=C(O)c1ccc(NC2=C(Cl)C(=O)c3ccccc3C2=O)cc1	Beta2AR agonist 96
CS(=O)(=O)c1ccc(C(=O)OCC(=O)NC23CC4CC(CC(C4)C2)C3)cc1[N+](=O)[O-]	EBI2 block 65
CC(=O)c1ccc(NC(=O)c2ccc3nc(-c4ccco4)c(-c4ccco4)nc3c2)cc1	CXCR6 inh 46
COc1ccc(S(=O)(=O)N2CCN(C(=O)C3CC3)CC2)cc1Br	none
O=C(/C=C/c1ccc(F)cc1)N1CCc2ccccc2C1	none
COc1cccc(C2(C)NC(=O)N(CC(=O)Nc3ccc(N4CCOCC4)cc3)C2=O)c1 (centres undefined)	none
CCOC(=O)C1=C(COC(=O)C2CC(=O)N(c3ccc(C)cc3)C2)NC(=O)NC1C (centres undefined)	none
CCOC(=O)C1(C)CCCCN1C(=O)c1cccc(Cl)c1 (centres undefined)	none (no result: APJ ag, CCR6 antagonist, Beta2AR agonist, APJ antagonist)
O=C(Nc1cccc2[nH]c([C@H]3C[C@H](O)[C@@H](CO)O3)nc12)NC(c1ccccc1)c1ccccc1	none (no result: APJ ag, CCR6 antagonist, Beta2AR agonist, APJ antagonist)
CCOC(=O)SC1=N/C(=C\c2ccc(N(C)C)cc2)C(=O)S1	CCR6 antagonist 51
N#CC(C#N)=c1ccc2c(c1)NC1(CCCCC1)N=2	CCR6 antagonist 54.1
COc1ccc(Cl)cc1C(=O)OCC(=O)NCCNC(=O)COC(=O)c1cc(Cl)ccc1OC	none
Cc1ccc(C(=O)N/C(=C\c2ccc(-c3ccc(Br)cc3)o2)C(=O)NCCCN(C)C)cc1	CCR6 antagonist 70
O=C(c1ccc(Cl)cc1)N1CCN(c2ccnc3cc(Cl)ccc23)CC1	EBI2 block 50.6 (no result: APJ ag, APJ antagonist)
CC(c1ccccc1)n1cnc2ccccc2c1=O (centres undefined)	none
Cc1cc(OC(=O)Nc2ccccc2)ccc1Cl	none (no result: APJ ag, CCR6 antagonist, Beta2AR agonist, APJ antagonist)
CC(=O)c1ccc(N=Nc2c(C)[nH]n(-c3ccccc3)c2=O)cc1	CXCR6 inh 40
C[C@@]12C(=O)OC(=O)[C@]1(C)C1CCC2O1	Beta2AR agonist 81
N#CC(=C1C=CC(=NO)C(Cl)=C1)c1ccc(Cl)cc1	CCR6 antagonist 67 (no result: APJ ag, APJ antagonist)
COc1ccc([C@H]2CC(=O)C=C(c3cccc(Br)c3)C2)cc1	none
COC(=O)c1ccc(NC(=S)NC(=O)c2cc(-c3ccccc3)nc3ccccc23)cc1	CCR6 antagonist 53
CCCN1/C(=C2/SC(=S)N(CC)C2=O)C=Cc2ccccc21	CCR6 antagonist 54
COc1cc2c(oc(=O)c3cc(C)cc(OC)c32)c2c(C3OC(C)C(O)C(C)(O)C3O)ccc(O)c12 (centres undefined)	none (no result: APJ ag, APJ antagonist)
CC1=NN(c2nc(N)nc(/C(C#N)=C/c3ccc([N+](=O)[O-])o3)n2)C(C)(C)C1	CCR6 antagonist 53 (no result: APJ ag, APJ antagonist)
COc1ccccc1NS(=O)(=O)c1ccc2ccccc2c1	none
Cc1ccc(CN2CCC(C)(Oc3cccc(Cl)c3)C2)cc1 (centres undefined)	none (no result: APJ ag, CCR6 antagonist, Beta2AR agonist, APJ antagonist)
